m5-HT2A agonist: activates the mouse 5-HT2A serotonin receptor; 360,000 compounds, 0.66% hits; activation, % at 7.6 µM; P35363; CHO-K1 mHTR2A beta-arrestin complementation, luminescence; percent of 30 µM serotonin response;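 active means activation above a run cutoff, the mean activation of all tested compounds plus 3 SD, cut at about 14% in these data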;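 further: 0% = plate median of compound wells and 100% = 30 µM serotonin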
Target sequence (P35363 whole entry, looked up): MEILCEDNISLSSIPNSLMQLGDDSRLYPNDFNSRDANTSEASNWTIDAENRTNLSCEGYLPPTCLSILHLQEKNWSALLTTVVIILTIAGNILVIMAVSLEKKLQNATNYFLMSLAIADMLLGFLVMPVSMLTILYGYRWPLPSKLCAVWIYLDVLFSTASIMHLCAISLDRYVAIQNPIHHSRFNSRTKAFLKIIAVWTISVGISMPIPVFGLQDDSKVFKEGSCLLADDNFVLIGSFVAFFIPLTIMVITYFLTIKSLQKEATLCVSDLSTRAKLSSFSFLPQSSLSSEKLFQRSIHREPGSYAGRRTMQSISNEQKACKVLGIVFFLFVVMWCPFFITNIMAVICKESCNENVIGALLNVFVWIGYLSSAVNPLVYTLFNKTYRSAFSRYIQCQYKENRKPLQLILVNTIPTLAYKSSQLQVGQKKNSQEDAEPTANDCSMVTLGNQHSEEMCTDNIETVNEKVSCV
EBI2 antag: EBI2 (human) antagonism. EBI2 beta-arrestin recruitment, luminescence, 7a,25-OHC stimulated. inhibition, % at 5 µM. 360,000 compounds, 0.81% hits. AID 651636; in the data active means inhibition above about 38%;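 further: enzyme fragment complementation signal reports receptor beta-arrestin coupling in cells; 0% = agonist plus DMSO wells and 100% = wells without agonist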
MC4R antagonist: human MC4R antagonism in cAMP assay | P32245 | MC4R-expressing cells, MTII-stimulated cAMP, LANCE TR-FRET | inhibition, % at 6.5 µM | 360,000 compounds, 0.48% hits;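 active means inhibition above its plate's cutoff, the mean of tested wells on that plate plus 3 SD, cut at about 29% in these data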;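 further: 0% = Melanotan II alone and 100% = Melanotan II plus saturating MCL0020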
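Assay system: human MC4R-expressing U2OS cells; reagent: Melanotan II stimulation of cells; dosing: 6.5 µM single dose; timing: compound 30 min, challenge 1 h, detection 1 h; signal: TR-FRET cAMP assay; replicates: one well per compound, no replicates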
MC4R barr agon: agonists of human melanocortin 4 receptor (MC4R) beta-arrestin | P32245 | U2OS MC4R beta-arrestin complementation, luminescence; percent of melanotan II response, DMSO zero | activation, % at 8.9 µM | 360,000 compounds, 0.98% hits;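 active means activation above a per-plate cutoff, the mean activation of sample wells on that plate plus 3 SD, cut at about 8% in these data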
* = called active by the depositor; . = not tested or not shown. The list is not random: actives were taken first. Their share in the collection is about 2.8%.

SMILES	m5-HT2A agonist	EBI2 antag	MC4R antagonist	MC4R barr agon
COc1cc2c(cc1NC(=O)CSc1nnnn1-c1ccccc1)oc1ccccc12	-2	8	10	37*
O=C(O)CCn1cc(/C=C/C(=O)c2ccc(Cl)cc2)c(-c2ccc(Br)cc2)n1	-3	2	35*	-1
Cc1cc(C)cc(NS(=O)(=O)CCCS(=O)(=O)Nc2cc(C)cc(C)c2)c1	0	11	2	19*
COc1cc(C(=O)N2CCN(S(=O)(=O)c3cccc(F)c3)CC2)ccc1OCC(=O)N1CCOCC1	-4	-2	6	2
O=C(Nc1ccc(Cl)c([N+](=O)[O-])c1)c1ccc(NCCCN2CCOCC2)c([N+](=O)[O-])c1	-2	-3	5	20*
COc1ccc(NC2=C(Cl)C(=O)N(c3ccccc3)C2=O)c(OC)c1	-2	3	0	0
CC(=O)C1CCC2C3CC=C4CC(SC(=N)N)CCC4(C)C3CCC12C (stereo not given)	2	8	7	15*
Cc1cc(C(=O)Nc2cc(C(F)(F)F)ccc2N2CCOCC2)no1	-3	-2	7	5
CCn1c(C)cc2c(c1=O)C(c1ccc3c(c1)OCO3)C(C#N)=C(N)O2 (stereo not given)	15*	-8	-5	-1
Cc1cccc(C(=O)Nc2nnc(SCC(=O)Nc3ccc4c(c3)oc3ccccc34)s2)c1	4	-9	1	9.4*
Cc1cc(/C=N/n2c(COc3ccccc3)nc3ccccc3c2=O)c(O)c([N+](=O)[O-])c1	-6	45*	1	-2
C/C(=N\Nc1ncc(Cl)cc1Cl)c1ccccn1	-7	56*	5	-3
Cc1ccc(NC(=O)CSc2nc3ccc(Nc4nc(N5CCOCC5)nc(N5CCOCC5)n4)cc3s2)cc1	10	25	0	-1
COc1ccc(C(=O)CC(C#N)c2ccc3c(c2)OCO3)cc1OC (stereo not given)	-3	5	2	-1
O=c1[nH][nH]c2c1[C@H](c1ccc(Cl)cc1)O[C@H](C1CCCCC1)C2	-2	7	.	.
COc1ccc(/C=N\NC(=O)COc2ccc(C(C)(C)C)cc2)cc1Cn1nc(C)cc1C	1	1	4	22*
COC(=O)C1CCN(C2CN(Cc3ccc([N+](=O)[O-])cc3)S(=O)(=O)C2)CC1 (stereo not given)	4	-2	.	.
CC(=O)Oc1cccc(N2C(=O)c3ccc(C(=O)Nc4c[nH]c(=O)[nH]c4=O)cc3C2=O)c1	1	-7	42*	0
Oc1[nH]c2ccc(Br)cc2c1N=NC(=S)N1CCOCC1	-11	42*	-15	-3
Cc1ccc(Cn2c(=S)[nH]c3ccccc3c2=O)cc1	0	-1	19	3
O=C(NC1CCOC1=O)c1ccccc1 (stereo not given)	8	4	12	0
CC(C)C[C@H]1CNC(=S)N1CC1CCCN1C[C@H](CC(C)C)N1C[C@H](Cc2ccc(O)cc2)N(CC2CCCCC2)C1=S (stereo not given in full)	-9	31	2	-4
COc1ccc(NC(=O)c2ccco2)cc1NC(=O)c1ccccc1F	-2	-4	3	9.4*
C=CCOc1ccccc1C(=O)/C=C1/C(=O)Nc2ccccc21	6	53*	-6	-1
CCOC(=O)c1c(NC(=O)Cn2nc(C(=O)O)c3ccccc3c2=O)sc(C)c1C	1	10	-2	9.0*
SMILES	m5-HT2A agonist	EBI2 antag	MC4R antagonist	MC4R barr agon
COC(=O)c1sccc1S(=O)(=O)Nc1ccc(C(O)(C(F)(F)F)C(F)(F)F)cc1	-8	2	20	0
COc1ccc(Cl)cc1NC(=O)Cn1nnc(C(=O)NCc2ccc3c(c2)OCO3)c1N	2	11	4	8.6*
COc1ccc(S(=O)(=O)NC2CC3CCC2C3)cc1Br (stereo not given)	-6	-2	11	0
Nc1c(Br)cc(Br)c2c1-c1ccc([N+](=O)[O-])cc1C2	14	-7	-7	0
COc1ccc(NC(=O)c2ccc3ccccc3c2)cc1	0	39	10	8.8*
CCOc1ccc2oc(C(=O)Nc3ccc(N4CCOCC4)cc3)c(C)c2c1	0	28	-10	9.3*
CC1CC(C)CN(S(=O)(=O)c2ccc(Cl)cc2)C1 (stereo not given)	3	12	8	9.2*
Cc1cc(C)cc(C(O)c2ncc(-c3ccc(C(F)(F)F)cc3)[nH]2)c1 (stereo not given)	-4	19	9	4
Cc1ccc(S(=O)(=O)NCc2nnnn2-c2ccc(F)cc2)cc1	0	-9	13	0
O=C(CN1CCOCC1)Nc1cccc(C(=O)Nc2cccc(C(F)(F)F)c2)c1	-6	0	3	-3
NC1(CO)COC(c2ccccc2)OC1 (stereo not given)	3	1	0	-1

High-throughput results: PubChem BioAssay, several laboratories
